Published values from different studies.
Protocols differ between the studies behind these lines.
Target: Dual specificity tyrosine-phosphorylation-regulated kinase 1A (DYRK1A, Homo sapiens, UniProt Q13627)
Read-out: enzyme activity
Action: inhibitor

For `COc1ccc(C(=O)Nc2sc3c(c2C(N)=O)CCCC3)cc1OC`, the remaining activity was 97.4% (0.5 µM).
`Oc1cccc(-c2nc(N3CCOCC3)c3oc4ncccc4c3n2)c1` has a remaining activity of 59% (10 µM).
With `O=C(O)c1ccc2c(c1)nc(Nc1ccc3ccccc3c1)c1ccncc12` the remaining activity was 2% (radiometric; 1 µM).
For `COc1cc(Nc2cnc(C#N)c(O[C@H](C)CN(C)C)n2)ncc1-c1cnn(C)c1`, the remaining activity was 91% (radiometric; 1 µM).
`Cc1sc(C(=O)NC2COC2)cc1-n1cc(NC(=O)Nc2c(F)cccc2Cl)cn1` has a remaining activity of 95.5% (10 µM).
The remaining activity of `COc1cccc(CCNc2nc3cc(C(=O)O)ccc3c3cnccc23)c1` is reported as 12% (radiometric; 1 µM).
`CC(C)(C)c1nc(-c2cccc(NS(=O)(=O)c3c(F)cccc3F)c2F)c(-c2ccnc(N)n2)s1` gave a remaining activity of 90% (radiometric; 1 µM).
`Cc1cnc(NC2CCOCC2)nc1-n1cnc(C(=O)NC(CN)c2cc(F)cc(Cl)c2)c1` (stereo not drawn) has a remaining activity of 84% (radiometric; 1 µM).
The remaining activity of `O=C(O)c1ccc2c(c1)nc(Nc1ccc(F)c(Cl)c1)c1ccncc12` is reported as 0% (radiometric; 1 µM).
`COc1cc(Cl)c(C(=O)N[C@@H](CN[C@H]2CC[C@@H](N)CC2)Cc2ccc(C#N)cc2)cc1-c1ccc(CN[C@H](C)c2ccc(C)cc2)o1` gave a remaining activity of 120% (1 µM).
`O=C(Nc1cnn(-c2csc(C(=O)NC3COC3)c2)c1)Nc1c(F)cccc1Cl` gave a remaining activity of 75.1% (5 µM).
With `O=c1cc(-c2cccc3c2Sc2ccccc2S3)oc(N2CCOCC2)c1` the remaining activity was 95% (0.5 µM).
`O=C(O)c1ccc2c(c1)nc(Nc1ccccc1Cl)c1ncncc12` has a remaining activity of 11% (radiometric; 1 µM).
The remaining activity of `COc1cc2nccc(Oc3ccc(NC(=S)NC(=O)c4ccccc4C)cc3)c2cc1OC` is reported as 95.4% (0.5 µM).
`Nc1nc(NC2CCCCC2)sc1C(=O)c1ccccc1` has a remaining activity of 25% (10 µM).
